The list is not random: actives were taken first. Their share in the collection is about 0.72%.
hIAP block = human IAP inhibitors, primary screen, biochemical, luminescence, uHTS; Intestinal-type alkaline phosphatase (Homo sapiens), P09923; AID 2544, 2010; 0.12% of 330,000 active; purified IAP, CDP-Star luminescence, 30 min; inhibition, % at 10 µM;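 active = inhibition reaching a set limit with compound at 10 µM in the primary screen, cut at about 35% in these data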;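 note: plate controls were DMSO wells with enzyme for no effect and no-enzyme buffer wells for full effect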
Target sequence (P09923 whole entry, looked up): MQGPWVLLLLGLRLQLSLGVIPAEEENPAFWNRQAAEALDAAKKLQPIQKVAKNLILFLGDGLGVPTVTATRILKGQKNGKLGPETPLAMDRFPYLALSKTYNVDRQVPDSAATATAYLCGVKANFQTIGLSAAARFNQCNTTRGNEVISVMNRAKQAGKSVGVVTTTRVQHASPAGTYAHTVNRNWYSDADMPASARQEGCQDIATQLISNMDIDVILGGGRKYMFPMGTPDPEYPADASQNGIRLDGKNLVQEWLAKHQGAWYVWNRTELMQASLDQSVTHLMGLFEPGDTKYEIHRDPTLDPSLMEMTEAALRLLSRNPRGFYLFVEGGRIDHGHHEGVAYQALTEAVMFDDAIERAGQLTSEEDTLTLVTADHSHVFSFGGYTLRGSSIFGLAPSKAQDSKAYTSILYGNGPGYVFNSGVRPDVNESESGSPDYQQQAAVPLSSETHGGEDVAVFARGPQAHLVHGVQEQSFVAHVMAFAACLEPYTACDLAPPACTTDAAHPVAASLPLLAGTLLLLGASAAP
mIAP activ = activators of mouse IAP, primary screen, biochemical, luminescence, uHTS. muIAP, CDP-Star luminescence, 30 min; active compounds read high; 1 = vehicle-only enzyme signal, 0 = enzyme-free wells. activation factor at 10 µM. 0.24% of 330,000 active. AID 2805, 2010;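 active = activation factor of at least 2 at 20 µM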
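Assay system: mouse IAP enzyme / Compound: DMSO-dissolved test compounds / Timing: 30 min, room temperature / Measured by: luminescence from enzymatic CDP-Star hydrolysis / Control set: DMSO-only wells, enzyme-free buffer wells as negative control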
bIAP activator = bovine intestinal alkaline phosphatase activators, primary screen, biochemical, bovine IAP, CDP-star luminescence. alkaline phosphatase, intestinal [Bos taurus]. purified bovine IAP, 30 min; active compounds read high; fold of DMSO-control signal, blank-subtracted. activation factor at 20 µM. 0.17% of 200,000 active. AID 1016, 2008;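 active = activation factor of 2 or more at 20 µM, a signal rise over negative controls twice the positive control's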
hIAP activ = human IAP activators, primary screen, biochemical, luminescence, uHTS; Intestinal-type alkaline phosphatase (Homo sapiens), P09923; purified human IAP, CDP-Star luminescence, 30 min; active compounds read high; 1 = vehicle-only enzyme, 0 = enzyme-free background; activation factor at 10 µM; 0.16% of 330,000 active; AID 2524, 2010;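 active = activation factor of the enzyme at least 2-fold when tested at 20 µM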
mIAP block = inhibitors of mouse IAP, primary screen, biochemical, luminescence, uHTS; 0.2% of 330,000 active; inhibition, % at 10 µM; purified mouse IAP, CDP-Star luminescence, 30 min; intestinal alkaline phosphatase [Mus musculus];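 active = inhibition of at least 40% at 10 µM in the primary screen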;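 note: plate controls were DMSO with enzyme for no effect and no enzyme wells for full effect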
bIAP inh = bovine intestinal alkaline phosphatase inhibitors, primary screen, selectivity assay for TNAP inhibitor project, biochemical, bovine IAP, CDP-star luminescence; alkaline phosphatase, intestinal [Bos taurus]; purified bovine IAP, 30 min; inhibition, % at 20 µM; 190,000 tested, under 10 active; AID 1019, 2008;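 active = over 50% inhibition of intestinal alkaline phosphatase at 20 µM in the single-dose screen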
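System: Purified bovine intestinal alkaline phosphatase (IAP) enzyme | Input: IAP diluted 1/65,000,000 in the well | Also added: CDP-star chemiluminescent phosphatase substrate, 30 µM final | Dosing: 20 µM single dose | Times: Enzyme reaction for 30 min at room temperature | Detection: Luminescence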
hIAP act conf = human IAP activators, confirmation, biochemical, luminescence, single concentration, uHTS hits | shares compounds with hIAP activ | purified IAP, CDP-Star luminescence, 30 min; active compounds read low | activation (%Activity, negative = activation), % at 8.3 µM | 10% of 880 active;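 active = at least twofold enzyme activation in any of six single-dose repeats, which the averaged readout prints as negative percent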
* hit, by the source's call; nt = no result shown.

SMILES | hIAP block | mIAP activ | bIAP activator | hIAP activ | mIAP block | bIAP inh | hIAP act conf
O=C(N/N=C/c1ccc2cccnc2c1)c1nc2ccccc2c(=O)[nH]1 | -167.2 | 0.907 | nt | 2.67* | 9.3 | nt | -193.1*
O=C(C1CCC1)N1CCN(Cc2ccccc2)CC1 | -12.2 | 1.18 | 1 | 1.12 | -18.2 | 0.7 | nt
CCc1nc(CNC(=O)c2cc(OC)c(OC)c(OC)c2)no1 | -6.9 | 0.937 | 1.1 | 1.07 | 6.3 | -5.2 | nt
COc1ccccc1CNC(=O)CN1CCN(Cc2ccc(Cl)cc2)C1=O | -2.7 | 1.01 | nt | 1.03 | -1.0 | nt | nt
O=C(Cn1ccc(NC(=O)OCc2ccccc2)nc1=O)NCCc1ccccn1 | -12.1 | 1.09 | nt | 1.12 | -9.2 | nt | nt
O=C(NCCCCNC(=O)c1ccccc1F)c1ccccc1F | 36.6* | 0.914 | nt | 0.634 | 8.6 | nt | 17.1
O=C(CCC(=O)N(CC(=O)NC1CCCCC1)Cc1ccccc1)Nc1nccs1 | 20.4 | 0.939 | nt | 0.796 | 6.1 | nt | nt
COc1ccc(OC)c(S(=O)(=O)n2nnc3ccccc32)c1 | 36.9* | 0.965 | 0.9 | 0.631 | 3.5 | 5.8 | -53.6
Cc1c(OCC(F)(F)F)ccnc1CSc1nc2ccccc2[nH]1 | -29.2 | 0.981 | 1.2 | 1.29 | 1.9 | -21.0 | nt
Cc1ccc(/C=N/NC(=O)c2cc(-c3ccc(C)o3)[nH]n2)cc1 | -106.8 | 0.872 | nt | 2.07* | 12.8 | nt | 6.0
CCOc1cc(/C=N/NC(=O)c2ccncc2)ccc1OC(=O)c1ccccc1 | 18.3 | 0.902 | nt | 0.817 | 9.8 | nt | nt
O=C(Nc1ccc(CN2CCCCC2)cc1)Nc1ccccc1Cl | 4.3 | 1.59 | 1.5 | 0.957 | -59.5 | -54.4 | nt
CCOC(=O)c1sc(NC(=O)CSc2n[nH]c(-c3ccc(Cl)cc3Cl)n2)c(C#N)c1C | 69.2* | 0.675 | 0.9 | 0.308 | 32.5 | 13.0 | -1.0
Cc1ccc(NC(=O)CN(C)C(=O)CSc2nc(C)cc(C)n2)cc1 | -2.1 | 0.952 | nt | 1.02 | 4.8 | nt | nt
CCCNC(=O)N(CCOC)CC1CCCN(C2Cc3ccccc3C2)C1 (centres undefined) | 4.4 | 1.07 | nt | 0.956 | -7.3 | nt | nt
COc1ccc(CC2CC(=O)N(c3ccc(C)cc3)C2=O)cc1 (centres undefined) | -106.2 | 1.02 | nt | 2.06* | -1.9 | nt | 23.2
COC(=O)CN1C(=O)C(O)(CC(=O)c2ccccc2)c2ccccc21 (centres undefined) | -17.3 | 1.01 | 0.9 | 1.17 | -1.1 | 5.5 | nt
O=C(NC(=S)NNC(=O)c1ccccc1O)c1ccco1 | nt | nt | 0.9 | nt | nt | 10.3 | nt
CCc1nc2c3cnn(-c4cc(Cl)ccc4C)c3ncn2n1 | 72.6* | 0.882 | 1 | 0.274 | 11.8 | -4.2 | -31.0
COc1cc(/C=N\NS(=O)(=O)c2ccccc2)cc(OC)c1OC | 36.6* | 1.06 | nt | 0.634 | -6.0 | nt | 30.7
CCCn1c(N/N=C(C)\C=C\c2ccccc2)nc2c1c(=O)[nH]c(=O)n2C | -125.4 | 1.14 | 2* | 2.25* | -14.4 | -100.9 | -28.0
CC1=C/C(=C\C=C(C#N)C#N)N(C)c2ccccc21 | 36.2* | 0.757 | nt | 0.638 | 24.3 | nt | 4.2
Nc1nc(SCc2ccc([N+](=O)[O-])cc2)nc2nc3c(cc12)CCCC3 | 12.1 | 0.998 | 1 | 0.879 | 0.2 | -1.3 | nt
Cc1ccc(-n2ncc3c(NNC(=O)c4ccco4)ncnc32)cc1Cl | -193.4 | 0.965 | nt | 2.93* | 3.5 | nt | -57.3
COc1ccc(N2CCN(C(=O)CSc3nnc4c5cc(C)ccc5n(C)c4n3)CC2)cc1 | -160.1 | 0.927 | 0.9 | 2.6* | 7.3 | 7.0 | -69.2
CCOC(=O)NC1CCS(=O)(=O)C1 (centres undefined) | -45.2 | 0.915 | 0.9 | 1.45 | 8.5 | 6.9 | nt
